Experimental data reported in ChEMBL document CHEMBL3856193, “Combretastatin A-4 analogues with benzoxazolone scaffold: Synthesis, structure and biological activity” (Eur J Med Chem, 2016).
Activity calls are given as the source filed them. No cut-off for these calls is given here.

Assays:
[1] = Growth inhibition of human K562 cells measured after 72 hrs by MTT assay; type: functional, cell-based; details: K562, 72 h
Outline: (§1)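 Cells seeded at 1 x 10^4/100 µL, treated 24 h later with drug diluted from 2 mmol/L DMSO stock (0.01% DMSO final), 72 h incubation. MTT added for 3 h at 37°C, formazan dissolved in 0.1 N HCl/isopropanol, OD read at 550/630 nm. Eight replicates per concentration, mean ± SD. IC50 from curve fitting. Cells kept at 37°C in humidified CO2.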

[2] = Growth inhibition of human EAhy926 cells measured after 72 hrs by MTT assay; type: functional, cell-based; details: EA.hy 926, 72 h; outline: as §1
[3] = Growth inhibition of human HepG2 cells measured after 72 hrs by MTT assay; type: functional, cell-based; details: HepG2, 72 h; outline: as §1
[4] = Cell cycle arrest in human HepG2 cells assessed as decrease in G0/G1 phase at growth inhibitory IC50 measured after 24 hrs by propidium iodide-staining based FACS analysis; type: functional
[5] = Cell cycle arrest in human HepG2 cells assessed as increase in G2/M phase accumulation at growth inhibitory IC50 after 8 hrs by propidium iodide-staining based FACS analysis relative to combretastatin A-4; type: functional; set-up: scale not given: the % may be the effect or the level left
EA.hy 926 [6] = test: Cytostatic activity against human EAhy926 cells up to 25 uM measured after 72 hrs by MTT assay; type: functional, cell-based; outline: as §1
HepG2 [7] = test: Induction of apoptosis in human HepG2 cells assessed as necrotic cells at 0.19 to 0.28 uM measured after 48 hrs by Annexin V-FITC/propidium iodide staining-based flow cytometric analysis relative to control; type: functional
[8] = Cytotoxicity against human NHEK measured after 72 hrs by MTT assay; type: toxicity; outline: as §1
[9] = Antiproliferative activity against human HaCaT cells measured after 72 hrs by MTT assay; type: functional, cell-based
Outline: (§2)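 Cells seeded at 1 × 10^4 per well and left 24 h, then exposed to graded compound concentrations (stock 2 mmol/L in DMSO, final DMSO 0.01% in medium) for 72 h at 37 °C in humidified CO2. MTT (5 mg/mL) added for 3 h; formazan dissolved in 0.1 N HCl/isopropanol and read at 550/630 nm. Eight replicate wells per concentration; IC50 from curve fitting.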

Colon 26 = test: Potency index, ratio of combretastatin A-4 IC50 to compound IC50 for mouse Colon 26 cells; type: functional
EA.hy 926 [10] = test: Induction of apoptosis in human EAhy926 cells assessed as necrotic cells at 0.19 to 0.28 uM measured after 48 hrs by Annexin V-FITC/propidium iodide staining-based flow cytometric analysis relative to control; type: functional
[11] = Antiproliferative activity against human MCF7 cells measured after 72 hrs by MTT assay; type: functional, cell-based; details: MCF7, 72 h; outline: as §1
[12] = Antiproliferative activity against CA-4-resistant human HT-29 cells measured after 72 hrs by MTT assay; type: functional, cell-based; details: HT-29, 72 h; outline: as §2
HepG2 [13] = test: Cytostatic activity against human HepG2 cells up to 25 uM measured after 72 hrs by MTT assay; type: functional, cell-based; outline: as §1
[14] = Cell cycle arrest in human HepG2 cells assessed as accumulation of cells with 4N DNA content at growth inhibitory IC50 measured after 24 hrs by propidium iodide-staining based FACS analysis relative to control; type: functional; set-up: scale not given: the % may be the effect or the level left
EA.hy 926 [15] = test: Induction of apoptosis in human EAhy926 cells assessed as increase in apoptotic cells at growth inhibitory IC50 measured after 48 hrs by Annexin V-FITC/propidium iodide staining-based flow cytometric analysis relative to control; type: functional, cell-based
EA.hy 926 [16] = test: Antiangiogenic activity against human EAhy926 assessed as inhibition of capillary tube formation at 0.28 uM after 72 hrs by matrigel assay; type: functional
Outline: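 EA.hy 926 cells (4 x 10^4) plated onto Matrigel pre-set 30 min at 37°C in complete DMEM; after 24 h medium replaced by EBM2 alone (control) or EBM2 with 0.28 µM or 0.11 µM drug. Capillary tube formation followed by inverted microscopy up to 72 h.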

[17] = Antiproliferative activity against CA-4-resistant human MDA-MB-231 cells measured after 72 hrs by MTT assay; type: functional, cell-based; details: MDA-MB-231, 72 h; outline: as §1
[18] = Cell cycle arrest in human HepG2 cells assessed as >4N DNA content at growth inhibitory IC50 measured after 24 hrs by propidium iodide-staining based FACS analysis relative to control; type: functional; set-up: scale not given: the % may be the effect or the level left
HepG2 [19] = test: Inhibition of beta-tubulin polymerization in human HepG2 cells assessed as mitotic slippage at 185 to 190 nM measured after 24 hrs by DAPI staining based immunofluorescence analysis; type: cell-based
Outline: (§3)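 HepG2 cells grown on coverslips were treated 24 h with 185 nM drug, with 0.01% DMSO vehicle as control. Cells fixed in 3.7% buffered paraformaldehyde and immunostained for β-tubulin (AlexaFluor-488 secondary, 40 min). F-actin labelled with phalloidin, DNA with DAPI mounting medium. Imaged by fluorescence microscopy.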

HepG2 [20] = test: Inhibition of beta-tubulin polymerization in human HepG2 cells assessed as induction of mitotic ploidity at 185 to 190 nM measured after 24 hrs by DAPI staining based immunofluorescence analysis; type: cell-based; outline: as §3
Sus scrofa [21] = species: Sus scrofa; test: Inhibition of porcine brain tubulin polymerization at 50 uM measured every 1 min for 40 mins in presence of GTP
HepG2 [22] = test: Induction of micronuclei formation in human HepG2 cells at 185 to 190 nM measured after 24 hrs by DAPI staining based immunofluorescence analysis; type: functional, cell-based; outline: as §3
[23] = Cell cycle arrest in human HepG2 cells assessed as accumulation of hypoploid sub-G1 cells at growth inhibitory IC50 measured after 72 hrs by propidium iodide-staining based FACS analysis; type: functional
HT-29 = test: Potency index, ratio of IC50 for combretastatin A-4 to IC50 for test compound against human HT-29 cells; type: functional
Sus scrofa [24] = species: Sus scrofa; test: Inhibition of porcine brain tubulin polymerization at 10 uM measured every 1 min for 40 mins in presence of GTP
HepG2 [25] = test: Induction of apoptosis in human HepG2 cells assessed as increase in apoptotic cells at growth inhibitory IC50 measured after 48 hrs by Annexin V-FITC/propidium iodide staining-based flow cytometric analysis relative to control; type: functional, cell-based
HepG2 [26] = test: Inhibition of beta-tubulin polymerization in human HepG2 cells assessed as formation of pseudo G1 phase multinucleated cells at 185 to 190 nM measured after 24 hrs by DAPI staining based immunofluorescence analysis; type: cell-based; outline: as §3
[27] = Antiproliferative activity against CA-4-resistant human A549 cells measured after 72 hrs by MTT assay; type: functional, cell-based; details: A549, 72 h; outline: as §2
Sus scrofa [28] = species: Sus scrofa; test: Inhibition of porcine brain tubulin polymerization measured every 1 min for 40 mins in presence of GTP
[29] = Cell cycle arrest in human HepG2 cells assessed as decrease in accumulation of G2/M phase at growth inhibitory IC50 measured after 72 hrs by propidium iodide-staining based FACS analysis; type: functional
A549 = test: Potency index, ratio of combretastatin A-4 IC50 to compound IC50 for human A549 cells; type: functional
HepG2 [30] = test: Inhibition of beta-tubulin polymerization in human HepG2 cells assessed as DNA fragmentation at 185 to 190 nM measured after 24 hrs by DAPI staining based immunofluorescence analysis; type: cell-based; outline: as §3
Sus scrofa [31] = species: Sus scrofa; test: Induction of porcine brain tubulin polymerization assessed as time required to reach maxium effect at 10 uM measured every 1 min for 40 mins in presence of GTP
[32] = Cytostatic activity against human MCF10A cells assessed as cell survival up to 25 uM measured after 72 hrs by MTT assay relative to control; type: ADME, cell-based, MCF-10A; details: read-out: Survival
K562 = test: Cytostatic activity against human K562 cells up to 25 uM measured after 72 hrs by MTT assay; type: functional, cell-based; outline: as §1
[33] = Antiproliferative activity against mouse Colon 26 cells measured after 72 hrs by MTT assay; type: functional, cell-based; details: Colon 26, 72 h; outline: as §2
[34] = Cell cycle arrest in human HepG2 cells assessed as decrease in S phase at growth inhibitory IC50 measured after 24 hrs by propidium iodide-staining based FACS analysis; type: functional
[35] = Cell cycle arrest in human HepG2 cells assessed as accumulation in G2/M phase at growth inhibitory IC50 measured after 8 hrs by propidium iodide-staining based FACS analysis (reference value: 28%); type: functional; set-up: scale not given: the % may be the effect or the level left
HepG2 [36] = test: Inhibition of beta-tubulin polymerization in human HepG2 cells assessed as multi-polar spindle formation at 185 to 190 nM measured after 24 hrs by DAPI staining based immunofluorescence analysis; type: cell-based; outline: as §3

**Q.** Which IC50 [1] does the source give for `COc1cc(/C=C\c2cccc3oc(=O)n(C)c23)cc(OC)c1` here?
**A.** 11300 nM

**Q.** And the IC50 [2]?
**A.** 29400 nM

**Q.** And the IC50 [3]?
**A.** 18000 nM

**Q.** What does the source list for `COc1cc(/C=C\c2cccc3oc(=O)n(C)c23)cc(OC)c1OC`?
**A.** IC50 [1]: 10100 nM; IC50 [2]: 14800 nM; IC50 [3]: 19000 nM

**Q.** What does the source list for `COc1ccc(/C=C\c2cccc3oc(=O)n(C)c23)cc1`?
**A.** IC50 [1]: 960 nM; IC50 [2]: 39900 nM; IC50 [3]: 16100 nM

**Q.** Which results are given for `COc1cc(/C=C\c2ccc3c(c2)oc(=O)n3C)cc(OC)c1OC`?
**A.** Activity [4]: Active; Activity [5]: 6%; Activity (EA.hy 926 [6]): Active; Activity (HepG2 [7]): 20%; Activity [8]: Non-Toxic; IC50 [1]: 730 nM; IC50 [9]: 60 nM; Ratio IC50 (Colon 26): 9; Activity (EA.hy 926 [10]): 20%; IC50 [11]: 70 nM; IC50 [12]: 250 nM; Activity (HepG2 [13]): Active; Activity [14]: 80%; Activity (EA.hy 926 [15]): Active; inhibition (EA.hy 926 [16]): Active; IC50 [17]: 168 nM; Activity [18]: 9%; inhibition (HepG2 [19]): Active; inhibition (HepG2 [20]): Active; IC50 [2]: 280 nM; inhibition (Sus scrofa [21]): Active; Activity (HepG2 [22]): Active; Activity [23]: Active; Ratio IC50 (HT-29): >10; IC50 [3]: 190 nM; inhibition (Sus scrofa [24]): 40%; Activity (HepG2 [25]): Active; inhibition (HepG2 [26]): Active; IC50 [27]: 60 nM; inhibition (Sus scrofa [28]): Dose-dependent effect; Activity [29]: Active; Ratio IC50 (A549): 50; inhibition (HepG2 [30]): Active; TIME (Sus scrofa [31]): 0.333 h; viability at 72 h [32]: 70%; Activity (K562): Active; IC50 [33]: 50 nM; Activity [34]: Active; Activity [35]: 39%; inhibition (HepG2 [36]): Active
